Active and inactive are the calls of the source. The rule behind the calls is not given here.
How the values were obtained:
MT4 = experiment: Cytotoxicity against human MT4 cells by CellTitre-Glo luminescent assay; assay type: cell-based
[1] = system: Human immunodeficiency virus 1; experiment: Antiviral activity against HIV-1 NL4-3 infected in human MT4 cells assessed as inhibition of viral replication after 4 days by ELISA; assay type: functional
Summary of the method: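 MT4 cells infected with HIV-1 NL4-3 at MOI 0.001 in presence of graded compound concentrations; fresh medium with compound added 48 h post-infection to sustain growth. Replication measured by p24 ELISA on day 4 post-infection. EC90 (concentration inhibiting replication by 90%) calculated from dose-response.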

[2] = Human immunodeficiency virus 1, NL4-3, MT4, 96 h

Compound	IC50 (MT4) [µM]	EC90 [1, 2] [nM]	EC90 [1]
C=C(C)[C@@]12C[C@@H](COC(=O)c3ccccc3)[C@@]34OC5(O[C@@H]1[C@@H]3[C@@H]1O[C@]1(CO)[C@@H](O)[C@@]1(O)[C@H]4[C@H]([C@H](C)[C@@H]1OC(=O)c1ccccc1)[C@H](C)CCCCCC[C@H]5O)O2 [GNIDIMACRIN]	4.3	0.4	–
COc1ccc([C@@H]2Oc3cc(O)cc(O)c3C(=O)[C@@H]2[C@H]2C(=O)c3c(O)cc(O)cc3O[C@H]2c2ccc(OC)cc2)cc1	–	–	inactive
C=C(C)[C@]12C[C@@H](COC(C)=O)[C@@]34O[C@]5(O[C@@H]1[C@@H]3[C@@H]1O[C@]1(CO)[C@@H](O)[C@@]1(O)[C@H]4[C@H]([C@H](C)[C@@H]1OC(=O)c1ccccc1)[C@H](C)CCCCCC[C@H]5O)O2	4.3	0.4	–
COc1cc(/C=C/C(=O)OCCCCCCCCCCCCCCCCCCCCCC(=O)OCC(O)CO)ccc1O (configuration not stated)	16.2	–	–
COc1ccc([C@@H]2Oc3cc(OC)cc(O)c3C(=O)[C@H]2[C@@H]2C(=O)c3c(O)cc(O)cc3O[C@H]2c2ccc(O)cc2)cc1	17.5	4210	–
CCCCCCCC(=O)O[C@@]12[C@H](OC(=O)c3ccccc3)[C@@H](C)[C@@]3(O)[C@H]([C@@H]1C2(C)C)[C@@H](OO)C(CO)=C[C@]1(O)C(=O)C(C)=C[C@@H]31	15.8	1520	–
O=C(/C=C/CCc1ccccc1)c1ccccc1	–	–	inactive
COc1ccc([C@@H]2Oc3cc(O)cc(O)c3C(=O)[C@@H]2[C@H]2C(=O)c3c(O)cc(OC)cc3O[C@H]2c2ccc(OC)cc2)cc1	–	–	inactive
CCCCCCCCCC(=O)O[C@@]12[C@H](OC(=O)c3ccccc3)[C@@H](C)[C@@]3(O)[C@H]([C@@H]1C2(C)C)[C@@H](OO)C(CO)=C[C@]1(O)C(=O)C(C)=C[C@@H]31	3.5	490	–
CC/C=C\C/C=C\CCC(=O)O[C@@]12[C@H](OC(=O)c3ccccc3)[C@@H](C)[C@@]3(O)[C@@H](C=C(CO)C[C@]4(O)C(=O)C(C)=C[C@@H]34)[C@@H]1C2(C)C	7.8	6.8	–
CCCCC/C=C\CCC(=O)O[C@@]12[C@H](OC(=O)c3ccccc3)[C@@H](C)[C@@]3(O)[C@@H](C=C(CO)C[C@]4(O)C(=O)C(C)=C[C@@H]34)[C@@H]1C2(C)C	4.7	0.66	–
CCCCCCCC(=O)O[C@@]12[C@H](OC(=O)c3ccccc3)[C@@H](C)[C@]3(O)[C@@H]4C=C(C)C(=O)[C@@]4(O)[C@H](O)C(CO)=C[C@H]3[C@@H]1C2(C)C	17.2	3.8	–
CCCCCCCCCC(=O)O[C@@]12[C@H](OC(=O)c3ccccc3)[C@@H](C)[C@@]3(O)[C@@H](C=C(CO)C[C@]4(O)C(=O)C(C)=C[C@@H]34)[C@@H]1C2(C)C [STELLERARIN]	5.1	0.5	–

From ChEMBL document CHEMBL2375298, “Isolation, structure determination, and anti-HIV evaluation of tigliane-type diterpenes and biflavonoid from Stellera chamaejasme” (J Nat Prod, 2013)
